Experiments:
Format in all cases: functional
[1] = test system: SR; assay: Cytotoxicity against human SR cells assessed as cell growth at 0.1 uM after 48 hrs by sulforhodamine B assay; conditions: read-out: Activity
[2] = test system: NCI-H322M; assay: Cytotoxicity against human NCI-H322M cells assessed as cell growth at 0.1 uM after 48 hrs by sulforhodamine B assay; conditions: read-out: Activity
[3] = test system: NCI-H522; assay: Cytotoxicity against human NCI-H522 cells assessed as cell growth at 0.1 uM after 48 hrs by sulforhodamine B assay; conditions: NCI-H522, 48 h, read-out: Activity
[4] = test system: HCT-15; assay: Cytotoxicity against human HCT15 cells assessed as cell growth at 0.1 uM after 48 hrs by sulforhodamine B assay; conditions: HCT-15, 48 h, read-out: Activity
Summary of the method: (§1)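 Five-dose NCI panel run at 0.01, 0.1, 1, 10 and 100 µM. Cells were in RPMI 1640 with 5% FBS and 2 mM L-glutamine, seeded at 5000–40,000 cells/well and pre-incubated 24 h. Drug was diluted from a DMSO stock into medium with 50 µg/ml gentamicin. Exposure was 48 h at 37 °C, 5% CO2. Cells were fixed with cold TCA and stained with 0.4% SRB, read at 515 nm. Percent growth came from time-zero, control and test absorbances.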

[5] = test system: 786-0; assay: Cytotoxicity against human 786-0 cells assessed as cell growth at 0.1 uM after 48 hrs by sulforhodamine B assay; conditions: 786-0, 48 h, read-out: Activity
Summary of the method: (§2)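 NCI-60 five-dose screen. Cells were grown in RPMI 1640 with 5% FBS and 2 mM L-glutamine and preincubated 24 h. Compound (DMSO stock) was tested at 0.01, 0.1, 1, 10 and 100 µM for 48 h at 37 °C. Cells were fixed in situ with cold TCA (final 10%) and stained with 0.4% SRB. A515 was read, and percent growth was calculated against time-zero and control plates.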

[6] = test system: Malme-3M; assay: Cytotoxicity against human MALME-3M cells assessed as cell growth at 100 uM after 48 hrs by sulforhodamine B assay; conditions: read-out: Activity
[7] = test system: UACC-257; assay: Cytotoxicity against human UACC257 cells assessed as cell growth at 100 uM after 48 hrs by sulforhodamine B assay; conditions: UACC-257, 48 h, read-out: Activity
[8] = test system: OVCAR-8; assay: Cytotoxicity against human OVCAR8 cells assessed as cell growth at 100 uM after 48 hrs by sulforhodamine B assay; conditions: OVCAR-8, 48 h, read-out: Activity
[9] = test system: A549; assay: Cytotoxicity against human A549 cells assessed as cell growth at 1 uM after 48 hrs by sulforhodamine B assay; conditions: A549, 48 h, read-out: Activity; summary of the method: as §2
[10] = test system: KM12; assay: Cytotoxicity against human KM12 cells assessed as cell growth at 1 uM after 48 hrs by sulforhodamine B assay; conditions: KM12, 48 h, read-out: Activity
[11] = test system: SNB-75; assay: Cytotoxicity against human SNB75 cells assessed as cell growth at 1 uM after 48 hrs by sulforhodamine B assay; conditions: SNB-75, 48 h, read-out: Activity
[12] = test system: CAKI-1; assay: Cytotoxicity against human Caki1 cells assessed as cell growth at 1 uM after 48 hrs by sulforhodamine B assay; conditions: CAKI-1, 48 h, read-out: Activity; summary of the method: as §2
[13] = test system: A549; assay: Cytotoxicity against human A549 cells assessed as cell growth at 10 uM after 48 hrs by sulforhodamine B assay; conditions: A549, 48 h, read-out: Activity; summary of the method: as §2
[14] = test system: MCF7; assay: Cytotoxicity against human MCF7 cells assessed as cell growth at 10 uM after 48 hrs by sulforhodamine B assay; conditions: MCF7, 48 h, read-out: Activity
[15] = test system: HCC 2998; assay: Cytotoxicity against human HCC2998 cells assessed as cell growth at 10 '-5 M after 48 hrs by sulforhodamine B assay; conditions: HCC 2998, 48 h, read-out: Activity
Summary of the method: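 Primary one-dose screen across the NCI 60-line panel at 10 µM. Cells were grown in RPMI 1640 with 5% FBS and 2 mM L-glutamine and held 24 h before drug. Drug was diluted from a DMSO concentrate. Exposure was 48 h at 37 °C, 5% CO2. Cells were fixed with TCA and stained with SRB, with absorbance read at 515 nm. Percent growth was calculated against time-zero and untreated control.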

[16] = test system: MDA-MB-435; assay: Cytotoxicity against human MDA-MB-435 cells assessed as cell growth at 10 '-5 M after 48 hrs by sulforhodamine B assay; conditions: MDA-MB-435, 48 h, read-out: Activity
[17] = test system: SK-MEL-2; assay: Cytotoxicity against human SK-MEL-2 cells assessed as cell growth at 10 '-5 M after 48 hrs by sulforhodamine B assay; conditions: SK-MEL-2, 48 h, read-out: Activity
[18] = test system: NCI-H460; assay: Growth inhibition of human NCI-H460 cells after 48 hrs by sulforhodamine B assay; conditions: NCI-H460, 48 h
Summary of the method: (§3)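 Adherent NCI-60 lines were grown in RPMI 1640 with 5% FBS and 2 mM L-glutamine, plated at 5000–40,000 cells/well and preincubated 24 h. They were then exposed to five concentrations (0.01–100 µM, from a DMSO stock) for 48 h at 37 °C, 5% CO2. Cells were fixed with cold TCA (10% final, 60 min, 4 °C) and stained with 0.4% SRB. Dye was solubilized in 10 mM Tris base and A515 read. GI50 was derived from time-zero, control and treated absorbances.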

[19] = test system: HT-29; assay: Growth inhibition of human HT-29 cells after 48 hrs by sulforhodamine B assay; conditions: HT-29, 48 h; summary of the method: as §3
[20] = test system: LOX IMVI; assay: Growth inhibition of human LOXIMVI cells after 48 hrs by sulforhodamine B assay; summary of the method: as §3
[21] = test system: TK-10; assay: Growth inhibition of human TK10 cells after 48 hrs by sulforhodamine B assay; conditions: TK-10, 48 h; for CC50: read-out: LC50 (the source's name); summary of the method: as §3
[22] = test system: MDA-MB-231; assay: Growth inhibition of human MDA-MB-231 cells after 48 hrs by sulforhodamine B assay; conditions: MDA-MB-231, 48 h; summary of the method: as §3
[23] = test system: HL-60(TB); assay: Cytotoxicity against human HL-60(TB) cells assessed as cell growth at 0.01 uM after 48 hrs by sulforhodamine B assay; conditions: HL-60, 48 h, read-out: Activity
Summary of the method: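 NCI five-dose screen on the HL-60(TB) leukaemia line, grown in RPMI 1640 with 5% FBS and 2 mM L-glutamine and plated for 24 h before dosing. DMSO stocks were diluted in medium. Cells were exposed 48 h at 37 °C, then settled cells were fixed in 16% TCA (final) and stained with SRB, absorbance 515 nm. Percent growth = (Ti−Tz)/(C−Tz)×100, or (Ti−Tz)/Tz×100 when Ti<Tz.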

[24] = test system: A549; assay: Cytotoxicity against human A549 cells assessed as cell growth at 0.01 uM after 48 hrs by sulforhodamine B assay; conditions: A549, 48 h, read-out: Activity; summary of the method: as §2
[25] = test system: HOP-62; assay: Cytotoxicity against human HOP62 cells assessed as cell growth at 0.01 uM after 48 hrs by sulforhodamine B assay; conditions: HOP-62, 48 h, read-out: Activity; summary of the method: as §1
[26] = test system: UACC-62; assay: Cytotoxicity against human UACC62 cells assessed as cell growth at 0.01 uM after 48 hrs by sulforhodamine B assay; conditions: UACC-62, 48 h, read-out: Activity

| SMILES | growth at 0.1 µM [1] | growth at 0.1 µM [2] | growth at 0.1 µM [3] | growth at 0.1 µM [4] | growth at 0.1 µM [5] | growth at 100 µM [6] | growth at 100 µM [7] | growth at 100 µM [8] | growth at 1 µM [9] | growth at 1 µM [10] | growth at 1 µM [11] | growth at 1 µM [12] | growth at 10 µM [13] | growth at 10 µM [14] | growth at 10 µM [15] | growth at 10 µM [16] | growth at 10 µM [17] | TGI [18] | GI50 [19] | LC50 (concentration killing 50% of cells) [19] | also measured |
| --- | --- | --- | --- | --- | --- | --- | --- | --- | --- | --- | --- | --- | --- | --- | --- | --- | --- | --- | --- | --- | --- |
| Cc1ccc2nc(Nc3c(C)cccc3C)sc2c1 | 99% | 105% | 85% | 98% | 97% | 53% | 73% | 45% | 83% | 55% | 52% | 39% | 44% | 19% | 54.1% | -23.7% | 34.6% | > 100000 nM | 629 nM | > 100000 nM | LC50 (concentration killing 50% of cells) [18]: > 100000 nM; TGI [19]: > 100000 nM; LC50 [20]: > 100000 nM; TGI [20]: > 100000 nM; GI50 [21]: > 100000 nM; TGI [21]: > 100000 nM; CC50 [21]: > 100000 nM; GI50 [22]: 528 nM; LC50 (concentration killing 50% of cells) [22]: > 100000 nM; TGI [22]: 59800 nM; growth at 0.01 µM [23]: 107%; growth at 0.01 µM [24]: 103%; growth at 0.01 µM [25]: 109%; growth at 0.01 µM [26]: 92% |
| Clc1cccc(Cl)c1Nc1nc2cccc(Cl)c2s1 | 101% | 102% | 86% | 99% | 94% | -84% | -67% | -35% | 55% | 62% | 46% | 18% | -65% | -86% | -26.1% | -55.9% | -52.7% | 2970 nM | 1290 nM | 6970 nM | GI50 [18]: 1320 nM; TGI [19]: 2990 nM; GI50 [20]: 1090 nM; TGI [20]: 2510 nM; GI50 [21]: 1160 nM; TGI [21]: 2570 nM; CC50 [21]: 5670 nM; GI50 [22]: 304 nM; LC50 (concentration killing 50% of cells) [22]: 4060 nM; TGI [22]: 1420 nM; growth at 0.01 µM [23]: 104%; growth at 0.01 µM [24]: 103%; growth at 0.01 µM [25]: 104%; growth at 0.01 µM [26]: 94% |

From ChEMBL document CHEMBL2040734, “Benzothiazoles: search for anticancer agents” (2012)
